Results published in ChEMBL document CHEMBL1165879, “Benzimidazole derivatives related to 2,3-acrylonitriles, benzimidazo[1,2-a]quinolines and fluorenes: synthesis, antitumor evaluation in vitro and crystal structure determination” (Eur J Med Chem, 2010).

Key:
MIA PaCa-2 = assay: Cytotoxicity against human MIAPaCa2 cells after 72 hrs by MTT assay; format: functional, cell-based; settings: MIA PaCa-2, 72 h
In short: (§1)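 Cells grown with FBS, 2 mM L-glutamine, penicillin and streptomycin at 37 °C, 5% CO2, humidified. Seeded in 96-well plates on day 0 at densities set by population doubling time. Five 10-fold dilutions (10^-8 to 10^-4 mol/L), freshly prepared, then 72 h exposure, modified NCI DTP method. Three individual experiments. IC50 from dose-response curves by linear regression.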

NCI-H460 = assay: Cytotoxicity against human H460 cells after 72 hrs by MTT assay; format: functional, cell-based; settings: NCI-H460, 72 h; in short: as §1
SW-620 = assay: Cytotoxicity against human SW620 cells after 72 hrs by MTT assay; format: functional, cell-based; settings: SW-620, 72 h; in short: as §1
HeLa = assay: Cytotoxicity against human HeLa cells after 72 hrs by MTT assay; format: functional, cell-based; in short: as §1
MCF7 = assay: Cytotoxicity against human MCF7 cells after 72 hrs by MTT assay; format: functional, cell-based; settings: MCF7, 72 h; in short: as §1
Calf thymus DNA [1] = assay: Binding affinity to calf thymus DNA assessed as change in melting temperature at compound/polynucleotide ratio 3 in sodium cacodylate buffer at pH 7; format: nucleic-acid assay; settings: Bos taurus; in the assay text read “compound/polynucleotide ratio 0.3” for “compound/polynucleotide ratio 3”
In short: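 Thermal melting of ct-DNA, alone and with compound, in sodium cacodylate buffer pH 7.0, I = 0.05 mol dm^-3, DMSO under 1%. Absorbance at 260 nm followed against temperature, heated at 1 °C per minute. Ligand absorbance subtracted and scale normalized. Tm taken as transition midpoint, from the first-derivative maximum or graphically by tangent.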

Calf thymus DNA [2] = assay: Binding affinity to calf thymus DNA assessed as change in melting temperature at compound/polynucleotide ratio 0.3 in sodium cacodylate buffer at pH 7; settings: Bos taurus

Structure (SMILES): N#C/C(=C\c1cnc[nH]1)c1nc2ccccc2[nH]1
- IC50 (MIA PaCa-2): 30 µM
- IC50 (NCI-H460): > 100 µM
- IC50 (SW-620): 70 µM
- IC50 (HeLa): 40 µM
- IC50 (MCF7): 92 µM

Structure (SMILES): Cc1ccc(/C=C(\C#N)c2nc3ccccc3[nH]2)cc1
- IC50 (MIA PaCa-2): 32 µM
- IC50 (NCI-H460): 81 µM
- IC50 (SW-620): 87 µM
- IC50 (HeLa): 20 µM
- IC50 (MCF7): 8 µM
- ΔTm (Calf thymus DNA [1]): 2.9 °C

Structure (SMILES): N#C/C(=C\c1ccc(F)cc1)c1nc2ccccc2[nH]1
- ΔTm (Calf thymus DNA [2]): 3 °C
- IC50 (MIA PaCa-2): 18 µM
- IC50 (NCI-H460): 43 µM
- IC50 (SW-620): 59 µM
- IC50 (HeLa): 15 µM
- IC50 (MCF7): 14 µM

Structure (SMILES): CCN(CC)c1ccc(/C=C(\C#N)c2nc3ccccc3[nH]2)c(O)c1
- IC50 (MIA PaCa-2): 3 µM
- IC50 (NCI-H460): 11 µM
- IC50 (SW-620): 10 µM
- IC50 (HeLa): 3 µM
- IC50 (MCF7): 2 µM

Structure (SMILES): N#Cc1cc2ccsc2n2c1nc1ccccc12
- IC50 (MIA PaCa-2): 28 µM
- IC50 (NCI-H460): 30 µM
- IC50 (SW-620): 16 µM
- IC50 (HeLa): 19 µM
- IC50 (MCF7): 31 µM

Structure (SMILES): N#Cc1cc2ccc(F)cc2n2c1nc1ccccc12
- IC50 (MIA PaCa-2): 28 µM
- IC50 (NCI-H460): 26 µM
- IC50 (SW-620): 22 µM
- IC50 (HeLa): 29 µM
- IC50 (MCF7): 50 µM
- ΔTm (Calf thymus DNA [1]): 4.4 °C

Structure (SMILES): COc1cccc2c1C(=O)c1c(O)c3c(c(O)c1C2=O)C[C@@](O)(C(=O)CO)C[C@@H]3O[C@H]1C[C@H](N)[C@H](O)[C@H](C)O1 [DOXORUBICIN]
- IC50 (MIA PaCa-2): 0.01 µM
- IC50 (MCF7): 0.04 µM

Structure (SMILES): Cn1ccc2cc(C#N)c3nc4ccccc4n3c21
- IC50 (MIA PaCa-2): 4 µM
- IC50 (NCI-H460): 22 µM
- IC50 (SW-620): 25 µM
- IC50 (HeLa): 0.7 µM
- IC50 (MCF7): 11 µM
- ΔTm (Calf thymus DNA [1]): 2.4 °C

Structure (SMILES): N#C/C(=C\c1cccs1)c1nc2ccccc2[nH]1
- IC50 (MIA PaCa-2): > 50 µM
- IC50 (NCI-H460): > 50 µM
- IC50 (SW-620): 48 µM
- IC50 (HeLa): 8 µM
- IC50 (MCF7): 30 µM

Structure (SMILES): Cn1cccc1/C=C(\C#N)c1nc2ccccc2[nH]1
- IC50 (MIA PaCa-2): 4 µM
- IC50 (NCI-H460): 26 µM
- IC50 (SW-620): 30 µM
- IC50 (HeLa): 0.8 µM
- IC50 (MCF7): 13 µM
- ΔTm (Calf thymus DNA [1]): 0.4 °C

Structure (SMILES): N#Cc1ccc2cc(C#N)c3nc4ccccc4n3c2c1
- IC50 (MIA PaCa-2): > 50 µM
- IC50 (NCI-H460): 23 µM
- IC50 (SW-620): 14 µM
- IC50 (HeLa): 16 µM
- IC50 (MCF7): > 50 µM

Structure (SMILES): N#C/C(=C\c1ccco1)c1nc2ccccc2[nH]1
- IC50 (MIA PaCa-2): 28 µM
- IC50 (NCI-H460): > 50 µM
- IC50 (SW-620): > 50 µM
- IC50 (HeLa): 25 µM
- IC50 (MCF7): 17 µM

Structure (SMILES): N#Cc1cc2ccc(Br)cc2n2c1nc1ccccc12
- IC50 (MIA PaCa-2): > 50 µM
- IC50 (NCI-H460): 37 µM
- IC50 (SW-620): 13 µM
- IC50 (HeLa): 20 µM
- IC50 (MCF7): 37 µM

Structure (SMILES): N#C/C(=C\c1ccncc1)c1nc2ccccc2[nH]1
- IC50 (MIA PaCa-2): 57 µM
- IC50 (NCI-H460): 78 µM
- IC50 (SW-620): 42 µM
- IC50 (HeLa): 21 µM
- IC50 (MCF7): 9 µM

Structure (SMILES): COc1ccc(OC)c(/C=C(\C#N)c2nc3ccccc3[nH]2)c1
- ΔTm (Calf thymus DNA [2]): 3 °C
- IC50 (MIA PaCa-2): 0.8 µM
- IC50 (NCI-H460): 27 µM
- IC50 (SW-620): 23 µM
- IC50 (HeLa): 1 µM
- IC50 (MCF7): 12 µM

Structure (SMILES): COc1ccc(OC)c2c1cc(C#N)c1nc3ccccc3n12
- IC50 (MIA PaCa-2): 23 µM
- IC50 (NCI-H460): 14 µM
- IC50 (SW-620): 6 µM
- IC50 (HeLa): 5 µM
- IC50 (MCF7): 31 µM
- ΔTm (Calf thymus DNA [1]): 4.2 °C

Structure (SMILES): N#C/C(=C\c1ccc(Br)cc1)c1nc2ccccc2[nH]1
- IC50 (MIA PaCa-2): 46 µM
- IC50 (NCI-H460): > 50 µM
- IC50 (SW-620): > 50 µM
- IC50 (HeLa): 9 µM
- IC50 (MCF7): 19 µM

Structure (SMILES): N#Cc1cc2ccncc2n2c1nc1ccccc12
- IC50 (MIA PaCa-2): 32 µM
- IC50 (NCI-H460): 57 µM
- IC50 (SW-620): 30 µM
- IC50 (HeLa): 45 µM
- IC50 (MCF7): 67 µM

Structure (SMILES): CC(=O)Nc1ccc2cc(C#N)c3nc4ccccc4n3c2c1
- IC50 (MIA PaCa-2): 2 µM
- IC50 (NCI-H460): 90 µM
- IC50 (SW-620): 5 µM
- IC50 (HeLa): 2 µM
- IC50 (MCF7): 5 µM

Structure (SMILES): CN(C)c1ccc(/C=C(\C#N)c2nc3ccccc3[nH]2)cc1
- IC50 (MIA PaCa-2): 26 µM
- IC50 (NCI-H460): > 50 µM
- IC50 (SW-620): > 50 µM
- IC50 (HeLa): > 50 µM
- IC50 (MCF7): 4 µM

Structure (SMILES): Cc1ccc2cc(C#N)c3nc4ccccc4n3c2c1
- IC50 (MIA PaCa-2): > 100 µM
- IC50 (NCI-H460): > 100 µM
- IC50 (SW-620): > 100 µM
- IC50 (HeLa): > 100 µM
- IC50 (MCF7): 70 µM
- ΔTm (Calf thymus DNA [1]): 4.8 °C

Structure (SMILES): CC(=O)Nc1ccc(/C=C(\C#N)c2nc3ccccc3[nH]2)cc1
- IC50 (MIA PaCa-2): 48 µM
- IC50 (NCI-H460): > 100 µM
- IC50 (SW-620): > 100 µM
- IC50 (HeLa): 3 µM
- IC50 (MCF7): 4 µM
